In ChEMBL document CHEMBL5058577, “EUbOPEN Chemogenomics Library 2 (Multiplex)” (2022):

System: Fibroblast
Assay: Multiplex assay against human fibroblast
Format: toxicity, cell-based
Outline: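 Tubulin, mitochondrial-mass and membrane-permeability phenotypes are per cents of healthy-nucleus cells. Cells were gated by CellPathfinder machine learning into Hoechst high-intensity objects or normal cells, normal cells into healthy, pyknosed or fragmented nuclei, and pyknosed cells into mitotic or apoptotic. Before that, live cells stained at seeding with Hoechst33342, BioTracker Green Microtubule Cytoskeleton Dye, MitoTracker Red and Annexin V Alexa Fluor 680 were imaged on a CQ1 microscope at 37°C and 5% CO2 after compound addition.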

[1] = 12 h, 1 µM, compound concentration 1 uM, replicate 1
[2] = 12 h, 1 µM, compound concentration 1 uM, replicate 2
[3] = 12 h, 10 µM, compound concentration 10 uM, replicate 1
[4] = 12 h, 10 µM, compound concentration 10 uM, replicate 2
[5] = 24 h, 1 µM, compound concentration 1 uM, replicate 1
[6] = 24 h, 1 µM, compound concentration 1 uM, replicate 2
[7] = 24 h, 10 µM, compound concentration 10 uM, replicate 1
[8] = 24 h, 10 µM, compound concentration 10 uM, replicate 2
[9] = 48 h, 1 µM, compound concentration 1 uM, replicate 1
[10] = 48 h, 1 µM, compound concentration 1 uM, replicate 2
[11] = 48 h, 10 µM, compound concentration 10 uM, replicate 1
[12] = 48 h, 10 µM, compound concentration 10 uM, replicate 2

COC(c1ccccc1)(c1ccccc1)[C@H](Oc1nc(C)cc(C)n1)C(=O)O [AMBRISENTAN]
Population Apoptotic (%) [1]: 68% | Population Fragmented Nuclei (%) [1]: 13% | Population Healthy Nuclei (%) [1]: 66% | Population Hoechst High Intensity Objects (%) [1]: 1% | Population Membrane Permeable-Phenotype (%) [1]: 0% | Population Mitochondria Different-Phenotype (%) [1]: 4% | Population Mitotic Cells (%) [1]: 31% | Population Normal (%) [1]: 98% | Population Pyknosed Nuclei (%) [1]: 19% | Population Tubulin-Different-Phenotype (%) [1]: 29% | Total Cell Count [1]: 97 | Population Apoptotic (%) [2]: 30% | Population Fragmented Nuclei (%) [2]: 18% | Population Healthy Nuclei (%) [2]: 56% | Population Hoechst High Intensity Objects (%) [2]: 4% | Population Membrane Permeable-Phenotype (%) [2]: 1% | Population Mitochondria Different-Phenotype (%) [2]: 6% | Population Mitotic Cells (%) [2]: 69% | Population Normal (%) [2]: 95% | Population Pyknosed Nuclei (%) [2]: 25% | Population Tubulin-Different-Phenotype (%) [2]: 37% | Total Cell Count [2]: 163 | Population Apoptotic (%) [3]: 56% | Population Fragmented Nuclei (%) [3]: 8% | Population Healthy Nuclei (%) [3]: 70% | Population Hoechst High Intensity Objects (%) [3]: 5% | Population Membrane Permeable-Phenotype (%) [3]: 0% | Population Mitochondria Different-Phenotype (%) [3]: 11% | Population Mitotic Cells (%) [3]: 43% | Population Normal (%) [3]: 94% | Population Pyknosed Nuclei (%) [3]: 21% | Population Tubulin-Different-Phenotype (%) [3]: 25% | Total Cell Count [3]: 145 | Population Apoptotic (%) [4]: 33% | Population Fragmented Nuclei (%) [4]: 39% | Population Healthy Nuclei (%) [4]: 25% | Population Hoechst High Intensity Objects (%) [4]: 4% | Population Membrane Permeable-Phenotype (%) [4]: 5% | Population Mitochondria Different-Phenotype (%) [4]: 0% | Population Mitotic Cells (%) [4]: 66% | Population Normal (%) [4]: 95% | Population Pyknosed Nuclei (%) [4]: 34% | Population Tubulin-Different-Phenotype (%) [4]: 35% | Total Cell Count [4]: 82 | Population Apoptotic (%) [5]: 62% | Population Fragmented Nuclei (%) [5]: 15% | Population Healthy Nuclei (%) [5]: 67% | Population Hoechst High Intensity Objects (%) [5]: 2% | Population Membrane Permeable-Phenotype (%) [5]: 0% | Population Mitochondria Different-Phenotype (%) [5]: 4% | Population Mitotic Cells (%) [5]: 37% | Population Normal (%) [5]: 97% | Population Pyknosed Nuclei (%) [5]: 17% | Population Tubulin-Different-Phenotype (%) [5]: 38% | Total Cell Count [5]: 95 | Population Apoptotic (%) [6]: 34% | Population Fragmented Nuclei (%) [6]: 14% | Population Healthy Nuclei (%) [6]: 62% | Population Hoechst High Intensity Objects (%) [6]: 5% | Population Membrane Permeable-Phenotype (%) [6]: 3% | Population Mitochondria Different-Phenotype (%) [6]: 3% | Population Mitotic Cells (%) [6]: 65% | Population Normal (%) [6]: 94% | Population Pyknosed Nuclei (%) [6]: 23% | Total Cell Count [6]: 158 | Population Apoptotic (%) [7]: 69% | Population Fragmented Nuclei (%) [7]: 12% | Population Healthy Nuclei (%) [7]: 68% | Population Hoechst High Intensity Objects (%) [7]: 7% | Population Membrane Permeable-Phenotype (%) [7]: 0% | Population Mitochondria Different-Phenotype (%) [7]: 11% | Population Mitotic Cells (%) [7]: 30% | Population Normal (%) [7]: 92% | Population Pyknosed Nuclei (%) [7]: 18% | Population Tubulin-Different-Phenotype (%) [7]: 29% | Total Cell Count [7]: 149 | Population Apoptotic (%) [8]: 27% | Population Fragmented Nuclei (%) [8]: 46% | Population Healthy Nuclei (%) [8]: 27% | Population Hoechst High Intensity Objects (%) [8]: 5% | Population Membrane Permeable-Phenotype (%) [8]: 5% | Population Mitochondria Different-Phenotype (%) [8]: 10% | Population Mitotic Cells (%) [8]: 72% | Population Normal (%) [8]: 94% | Population Pyknosed Nuclei (%) [8]: 26% | Population Tubulin-Different-Phenotype (%) [8]: 36% | Total Cell Count [8]: 73 | Population Apoptotic (%) [9]: 60% | Population Fragmented Nuclei (%) [9]: 19% | Population Healthy Nuclei (%) [9]: 64% | Population Hoechst High Intensity Objects (%) [9]: 4% | Population Membrane Permeable-Phenotype (%) [9]: 1% | Population Mitochondria Different-Phenotype (%) [9]: 5% | Population Mitotic Cells (%) [9]: 40% | Population Normal (%) [9]: 95% | Population Pyknosed Nuclei (%) [9]: 16% | Population Tubulin-Different-Phenotype (%) [9]: 28% | Total Cell Count [9]: 93 | Population Apoptotic (%) [10]: 61% | Population Fragmented Nuclei (%) [10]: 24% | Population Healthy Nuclei (%) [10]: 54% | Population Hoechst High Intensity Objects (%) [10]: 0% | Population Membrane Permeable-Phenotype (%) [10]: 4% | Population Mitochondria Different-Phenotype (%) [10]: 10% | Population Mitotic Cells (%) [10]: 38% | Population Normal (%) [10]: 99% | Population Pyknosed Nuclei (%) [10]: 20% | Population Tubulin-Different-Phenotype (%) [10]: 42% | Total Cell Count [10]: 154 | Population Apoptotic (%) [11]: 61% | Population Fragmented Nuclei (%) [11]: 14% | Population Healthy Nuclei (%) [11]: 71% | Population Hoechst High Intensity Objects (%) [11]: 7% | Population Membrane Permeable-Phenotype (%) [11]: 1% | Population Mitochondria Different-Phenotype (%) [11]: 10% | Population Mitotic Cells (%) [11]: 38% | Population Normal (%) [11]: 92% | Population Pyknosed Nuclei (%) [11]: 13% | Population Tubulin-Different-Phenotype (%) [11]: 34% | Total Cell Count [11]: 145 | Population Apoptotic (%) [12]: 71% | Population Fragmented Nuclei (%) [12]: 50% | Population Healthy Nuclei (%) [12]: 31% | Population Hoechst High Intensity Objects (%) [12]: 3% | Population Membrane Permeable-Phenotype (%) [12]: 0% | Population Mitochondria Different-Phenotype (%) [12]: 0% | Population Mitotic Cells (%) [12]: 28% | Population Normal (%) [12]: 96% | Population Pyknosed Nuclei (%) [12]: 18% | Population Tubulin-Different-Phenotype (%) [12]: 62% | Total Cell Count [12]: 79
